The values that follow come from ChEMBL document CHEMBL1157526, “Development of novel beta-amyloid probes based on 3,5-diphenyl-1,2,4-oxadiazole” (Bioorg Med Chem, 2008).

Broadly, the Ki is the equilibrium dissociation constant of an inhibitor or competing ligand from its target. High values mean lower affinity, low ones higher affinity.

A short description of series [1]: Displacement of [125I]IMPY from amyloid beta (1-42) aggregates. The method in brief:
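Synthetic Aβ(1–42) dissolved at 0.25 mg/mL in 10 mM sodium phosphate, 1 mM EDTA, pH 7.4, aggregated 42 h at 37 °C with gentle constant shaking. Competition against [125I]IMPY (2200 Ci/mmol, >95% radiochemical purity). Filter-bound radioactivity gamma-counted, specific binding under 15% of total. IC50 from displacement curves, Ki by Cheng-Prusoff. Mean ± SEM of 3–6 independent experiments.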

In series [2] the test system is Kidney. Nature of the series: Biodistribution in ddY mouse kidney at 0.5 uCi, iv after 30 mins. The series is classed as ADME, organism-based. The conditions noted are these: in vivo, 0.5 h. The essentials:
(§1)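 Normal male-unspecified ddY mice (5-week-old, 22–25 g) given radioiodinated ligand by tail-vein injection, killed at set times post-injection. Organs removed and weighed, radioactivity counted in a gamma counter. Expressed as % injected dose per gram, stomach as % injected dose per organ. Mean (s.d.) of 3–5 animals per time point.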

Series [3] has as its system Liver. Nature of the series: Biodistribution in ddY mouse liver at 0.5 uCi, iv after 10 mins. The series is classed as ADME, organism-based. The conditions noted are these: in vivo. The essentials:
as §1

In series [4] the test system is Spleen. In words: Biodistribution in ddY mouse spleen at 0.5 uCi, iv after 2 mins. Type of series: ADME, organism-based. The conditions noted are these: in vivo. The method in brief: as §1
For series [5], the system named is Heart. Nature of the series: Biodistribution in ddY mouse heart at 0.5 uCi, iv after 60 mins. The series is classed as ADME, organism-based. The conditions noted are these: in vivo, 1 h. The method in brief:
as §1

In series [6] the test system is Liver. In words: Biodistribution in ddY mouse liver at 0.5 uCi, iv after 2 mins. The series is classed as ADME, organism-based. The conditions noted are these: in vivo. The essentials:
as §1

For series [7], the system named is Stomach. Nature of the series: Biodistribution in ddY mouse stomach at 0.5 uCi, iv after 2 mins. Type of series: ADME, organism-based. The conditions noted are these: in vivo. The method in brief:
as §1

In series [8] the test system is Intestine. Nature of the series: Biodistribution in ddY mouse intestine at 0.5 uCi, iv after 60 mins. Type of series: ADME, organism-based. The conditions noted are these: in vivo, 1 h. The method in brief:
as §1

Series [9] deals with Brain. In words: Biodistribution in ddY mouse brain at 0.5 uCi, iv after 10 mins. The series is classed as ADME, organism-based. The conditions noted are these: in vivo. The essentials:
as §1

Series [10] deals with Spleen. Nature of the series: Biodistribution in ddY mouse spleen at 0.5 uCi, iv after 60 mins. The conditions noted are these: in vivo, 1 h. The series is classed as ADME, organism-based. The method in brief:
as §1

In series [11] the test system is Pancreas. Nature of the series: Biodistribution in ddY mouse pancreas at 0.5 uCi, iv after 60 mins. Type of series: ADME, organism-based. The conditions noted are these: in vivo, 1 h. The essentials:
as §1

In series [12] the test system is Pancreas. In words: Biodistribution in ddY mouse pancreas at 0.5 uCi, iv after 30 mins. The series is classed as ADME, organism-based. The conditions noted are these: in vivo, 0.5 h. The essentials: as §1
In series [13] the test system is Brain. In words: Biodistribution in ddY mouse brain at 0.5 uCi, iv after 30 mins. Type of series: ADME, organism-based. The conditions noted are these: in vivo, 0.5 h. The method in brief: as §1
Series [14] relates to Liver. In words: Biodistribution in ddY mouse liver at 0.5 uCi, iv after 60 mins. Type of series: ADME, organism-based. The conditions noted are these: in vivo, 1 h. The method in brief:
as §1

Series [15] has as its system Stomach. In words: Biodistribution in ddY mouse stomach at 0.5 uCi, iv after 10 mins. The conditions noted are these: in vivo. The series is classed as ADME, organism-based. The essentials: as §1
Series [16] relates to Brain. Nature of the series: Biodistribution in ddY mouse brain at 0.5 uCi, iv after 2 mins. The series is classed as ADME, organism-based. The conditions noted are these: in vivo. The essentials:
as §1

The test system of series [17] is Intestine. Nature of the series: Biodistribution in ddY mouse intestine at 0.5 uCi, iv after 2 mins. The series is classed as ADME, organism-based. The conditions noted are these: in vivo. The method in brief: as §1
The subject of series [18] is Heart. In words: Biodistribution in ddY mouse heart at 0.5 uCi, iv after 30 mins. Type of series: ADME, organism-based. The conditions noted are these: in vivo, 0.5 h. The essentials: as §1
Series [19] relates to Heart. In words: Biodistribution in ddY mouse heart at 0.5 uCi, iv after 2 mins. Type of series: ADME, organism-based. The conditions noted are these: in vivo. The method in brief:
as §1

The subject of series [20] is Pancreas. Nature of the series: Biodistribution in ddY mouse pancreas at 0.5 uCi, iv after 2 mins. Type of series: ADME, organism-based. The conditions noted are these: in vivo. The essentials:
as §1

For series [21], the system named is Blood. In words: Biodistribution in ddY mouse blood at 0.5 uCi, iv after 30 mins. The series is classed as ADME, organism-based. The conditions noted are these: in vivo, 0.5 h. The essentials:
as §1

Series [22] deals with Brain. In words: Biodistribution in ddY mouse brain at 0.5 uCi, iv after 60 mins. The series is classed as ADME, organism-based. The conditions noted are these: in vivo, 1 h. The method in brief: as §1
Series [23] relates to Kidney. Nature of the series: Biodistribution in ddY mouse kidney at 0.5 uCi, iv after 2 mins. Type of series: ADME, organism-based. The conditions noted are these: in vivo. The method in brief: as §1
Series [24] concerns Stomach. In words: Biodistribution in ddY mouse stomach at 0.5 uCi, iv after 30 mins. The conditions noted are these: in vivo, 0.5 h. The series is classed as ADME, organism-based. The method in brief: as §1
Series [25] concerns Spleen. In words: Biodistribution in ddY mouse spleen at 0.5 uCi, iv after 10 mins. Type of series: ADME, organism-based. The conditions noted are these: in vivo. The method in brief: as §1
For series [26], the system named is Kidney. In words: Biodistribution in ddY mouse kidney at 0.5 uCi, iv after 60 mins. The conditions noted are these: in vivo, 1 h. The series is classed as ADME, organism-based. The essentials: as §1
Series [27] concerns Stomach. In words: Biodistribution in ddY mouse stomach at 0.5 uCi, iv after 60 mins. The conditions noted are these: in vivo, 1 h. Type of series: ADME, organism-based. The essentials: as §1
The test system of series [28] is Kidney. In words: Biodistribution in ddY mouse kidney at 0.5 uCi, iv after 10 mins. The series is classed as ADME, organism-based. The conditions noted are these: in vivo. The method in brief:
as §1

Series [29] concerns Heart. Nature of the series: Biodistribution in ddY mouse heart at 0.5 uCi, iv after 10 mins. The conditions noted are these: in vivo. Type of series: ADME, organism-based. The method in brief:
as §1

Series [30] deals with Intestine. Nature of the series: Biodistribution in ddY mouse intestine at 0.5 uCi, iv after 10 mins. The series is classed as ADME, organism-based. The conditions noted are these: in vivo. The essentials:
as §1

Series [31] relates to Spleen. Nature of the series: Biodistribution in ddY mouse spleen at 0.5 uCi, iv after 30 mins. The series is classed as ADME, organism-based. The conditions noted are these: in vivo, 0.5 h. The essentials:
as §1

Series [32] concerns Blood. Nature of the series: Biodistribution in ddY mouse blood at 0.5 uCi, iv after 60 mins. The series is classed as ADME, organism-based. The conditions noted are these: in vivo, 1 h. The method in brief:
as §1

Series [33] concerns Pancreas. Nature of the series: Biodistribution in ddY mouse pancreas at 0.5 uCi, iv after 10 mins. Type of series: ADME, organism-based. The conditions noted are these: in vivo. The essentials: as §1
Series [34] deals with Liver. In words: Biodistribution in ddY mouse liver at 0.5 uCi, iv after 30 mins. Type of series: ADME, organism-based. The conditions noted are these: in vivo, 0.5 h. The method in brief:
as §1

Series [35] has as its system Blood. Nature of the series: Biodistribution in ddY mouse blood at 0.5 uCi, iv after 2 mins. Type of series: ADME, organism-based. The conditions noted are these: in vivo. The method in brief: as §1
Series [36] has as its system Blood. Nature of the series: Biodistribution in ddY mouse blood at 0.5 uCi, iv after 10 mins. The conditions noted are these: in vivo. Type of series: ADME, organism-based. The method in brief: as §1
In series [37] the test system is Intestine. In words: Biodistribution in ddY mouse intestine at 0.5 uCi, iv after 30 mins. Type of series: ADME, organism-based. The conditions noted are these: in vivo, 0.5 h. The method in brief: as §1

In series [1], `CNc1ccc(-c2nc(-c3ccc(I)cc3)no2)cc1` displayed a Ki of 14.3 nM. This counts as double-digit nanomolar.

`CN(C)c1ccc(-c2nc(-c3ccc([125I])cc3)no2)cc1`: the Drug uptake with Kidney [2] was 4.81 % ID/g; in the series with Liver [3] it was 8.27 % ID/g; in the series on Spleen [4], 6.26 % ID/g; in the series on Heart [5], 1.24 % ID/g; in the series on Liver [6] it was 13.94 % ID/g; in the series on Stomach [7] it was 1.28 % ID/organ. In addition, the Drug uptake is listed as 5.37 % ID/g with Intestine [8]; 1.45 % ID/g in the series on Brain [9]; 2.41 % ID/g in the series on Spleen [10]; 2.47 % ID/g in the series on Pancreas [11]; 2.86 % ID/g in the series on Pancreas [12]; 2.23 % ID/g with Brain [13]. Also, the Drug uptake with Liver [14] turned out to be 5.15 % ID/g; with Stomach [15], 3.28 % ID/organ; in the series with Brain [16], 1.07 % ID/g; with Intestine [17] it was 1.59 % ID/g; in the series on Heart [18], 2.2 % ID/g; with Heart [19], 11.04 % ID/g. Also, the Drug uptake in the series on Pancreas [20] amounted to 3.17 % ID/g; in the series on Blood [21], 1.79 % ID/g; with Brain [22], 2.32 % ID/g; with Kidney [23], 7.83 % ID/g; with Stomach [24] it was 4.8 % ID/organ; in the series with Spleen [25] it was 4.56 % ID/g. Also, the Drug uptake with Kidney [26] was found to be 3.31 % ID/g; in the series with Stomach [27], 5.75 % ID/organ; with Kidney [28] it was 7.67 % ID/g; in the series on Heart [29], 4.81 % ID/g; in the series with Intestine [30], 2.4 % ID/g; in the series with Spleen [31], 3.11 % ID/g. The Drug uptake turned out to be 1.56 % ID/g with Blood [32]; 3.8 % ID/g in the series with Pancreas [33]; 5.89 % ID/g with Liver [34]; 5.42 % ID/g in the series with Blood [35]; 2.41 % ID/g in the series on Blood [36]; 4.12 % ID/g in the series on Intestine [37].

In turn, `COc1ccc(-c2nc(-c3ccc(I)cc3)no2)cc1` had a Ki in [1] of 4.3 nM.

For `Nc1ccc(-c2nc(-c3ccc([125I])cc3)no2)cc1`, the Drug uptake with Kidney [2] was 5.86 % ID/g; in the series on Liver [3] it was 17.37 % ID/g; with Spleen [4], 6.13 % ID/g; in the series with Heart [5] it was 3.51 % ID/g; in the series on Liver [6], 21.36 % ID/g; in the series on Stomach [7], 0.92 % ID/organ. The Drug uptake in the series with Intestine [8] was found to be 8.33 % ID/g; with Brain [9], 2.48 % ID/g; with Spleen [10] it was 5.02 % ID/g; in the series with Pancreas [11], 2.83 % ID/g; in the series on Pancreas [12], 3.36 % ID/g; in the series on Brain [13], 3.32 % ID/g. Also, the Drug uptake with Liver [14] worked out at 12.33 % ID/g; in the series on Stomach [15], 1.7 % ID/organ; in the series on Brain [16], 1.61 % ID/g; in the series on Intestine [17] it was 1.5 % ID/g; with Heart [18], 3.48 % ID/g; in the series with Heart [19], 9.29 % ID/g. The Drug uptake with Pancreas [20] is 3.69 % ID/g; with Blood [21], 3.09 % ID/g; in the series with Brain [22], 3.29 % ID/g; in the series with Kidney [23], 8.24 % ID/g; in the series on Stomach [24], 4.05 % ID/organ; with Spleen [25], 8.87 % ID/g. In addition, the Drug uptake in the series on Kidney [26] was 5.15 % ID/g; in the series on Stomach [27], 5.15 % ID/organ; with Kidney [28] it was 6.94 % ID/g; in the series on Heart [29], 4.02 % ID/g; with Intestine [30] it was 3.08 % ID/g; with Spleen [31], 6.89 % ID/g. Also, the Drug uptake with Blood [32] is 2.99 % ID/g; in the series on Pancreas [33], 3.88 % ID/g; in the series with Liver [34], 14.89 % ID/g; in the series with Blood [35], 4.55 % ID/g; in the series with Blood [36], 2.32 % ID/g; in the series on Intestine [37], 5.84 % ID/g.
